Results reported in ChEMBL document CHEMBL1135638, “Synthesis, molecular modeling studies, and pharmacological activity of selective A(1) receptor antagonists” (J Med Chem, 2002).

Key:
Adenosine receptor A1 [1] = molecular target: T1, Adenosine receptor A1 (Bos taurus, UniProt P28190); assay: Binding affinity to Adenosine A1 receptor in bovine cortical membranes by [3H]N6-cyclohexyl adenosine displacement.; format: cell membranes
T1 sequence (P28190 whole entry): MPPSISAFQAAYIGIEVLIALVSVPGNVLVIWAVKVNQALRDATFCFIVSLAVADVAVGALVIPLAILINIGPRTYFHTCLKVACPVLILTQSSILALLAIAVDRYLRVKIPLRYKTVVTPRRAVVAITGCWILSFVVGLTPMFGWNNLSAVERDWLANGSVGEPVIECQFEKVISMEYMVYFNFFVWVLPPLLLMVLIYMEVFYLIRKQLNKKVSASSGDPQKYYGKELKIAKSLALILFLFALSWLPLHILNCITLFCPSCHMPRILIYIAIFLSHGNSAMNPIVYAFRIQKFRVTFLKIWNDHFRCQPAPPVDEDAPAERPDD

[2] = tested on: Adenosine receptor A2a (Bos taurus); assay: Percent inhibition of specific [3H]-CGS-21,680 binding to adenosine A2A receptors in bovine striatal membranes at 10 uM concentration
Adenosine receptor A1 [3] = molecular target: T1, Adenosine receptor A1; assay: Binding affinity at bovine Adenosine A1 receptor.
[4] = molecular target: T2, Adenosine receptor A1 (Bos taurus) (UniProt P28190); assay: Percent inhibition of specific [3H]CHA binding on Adenosine A1 receptor in bovine cortical membranes at 10 uM concentration; format: cell membranes
T2 sequence (whole entry): T1 sequence (P28190 whole entry)

[5] = Compound was evaluated for the inhibition of Adenylate cyclase activity; format: functional
Adenosine receptor A1 [6] = molecular target: T1, Adenosine receptor A1; assay: Displacement of [3H]DPCPX from Adenosine A1 receptor of bovine cortical membranes with 1 mM GTP
Method in brief: (§1)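 [3H]DPCPX displacement from bovine cortical membranes, method of Pirovano et al., run with and without 1 mM GTP. Values from three separate experiments, mean ± SEM.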

Adenosine receptor A1 [7] = molecular target: T1, Adenosine receptor A1; assay: Displacement of [3H]DPCPX from Adenosine A1 receptor of bovine cortical membranes without GTP; method in brief: as §1
Adenosine receptor A1 [8] = molecular target: T3, Adenosine receptor A1 (Rattus norvegicus, UniProt P25099); assay: Binding affinity against rat Adenosine A1 receptor
T3 sequence (P25099 whole entry): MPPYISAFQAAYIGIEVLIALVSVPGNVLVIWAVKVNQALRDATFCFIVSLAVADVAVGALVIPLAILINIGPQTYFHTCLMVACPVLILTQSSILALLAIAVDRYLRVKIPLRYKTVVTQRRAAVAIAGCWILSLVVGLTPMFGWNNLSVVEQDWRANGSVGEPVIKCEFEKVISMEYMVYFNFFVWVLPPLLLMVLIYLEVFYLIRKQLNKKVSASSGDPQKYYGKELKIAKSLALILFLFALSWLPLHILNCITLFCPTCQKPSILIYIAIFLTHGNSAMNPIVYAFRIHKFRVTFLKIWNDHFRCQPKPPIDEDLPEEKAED

Compound	inhibition [2] [%]	Ki (Adenosine receptor A1 [3]) [nM]	inhibition [4] [%]	further results
CCCCNc1c(C(=O)OCC)cnc2c1cnn2CC(Cl)COc1ccccc1 (stereo not given)	23	–	–	Ki (Adenosine receptor A1 [1]): 1220 nM
c1ccc(-c2nc3c(NC4CCCC4)[nH]c4ccccc4c-3n2)cc1	–	10	–	–
CCCn1c(=O)c2[nH]c(C3CCC(=O)C3)nc2n(CCC)c1=O (stereo not given)	–	15	–	–
O=C(O)CCCn1nc(-c2c(-c3ccccc3)nn3ccccc23)ccc1=O	–	6.6	–	–
C[C@H](c1ccccc1)n1c2ccccc2c2c(N)nc(-c3ccccc3)nc21	–	2.6	–	–
Nc1nc2ccc(Cl)cc2n2nc(-c3ccccc3F)nc12	–	13	–	–
CCOC(=O)c1cnc2c(cnn2/C=C/c2ccccc2)c1NC1CC1	0	–	67	–
Nc1nc(-c2ccncc2)nc2c1c1c(n2-c2ccccc2)CCCC1	–	600	–	–
CCOC(=O)c1cnc2c(cnn2/C=C/c2ccccc2)c1NCc1ccccc1	2	–	39	–
CCOCCNc1c(C(=O)OCC)cnc2c1cnn2/C=C/c1ccccc1	0	–	51	–
CCOC(=O)c1cnc2c(cnn2CC(Cl)c2ccccc2)c1N1CCOCC1 (stereo not given)	0	–	–	–
CCOC(=O)c1cnc2c(cnn2CC(Cl)c2ccccc2)c1N1CCCC1 (stereo not given)	–	–	–	IC50 [5]: 154 nM; Ki (Adenosine receptor A1 [6]): 90 nM; Ki (Adenosine receptor A1 [7]): 103 nM; Ki (Adenosine receptor A1 [8]): 140 nM
CCOC(=O)c1cnc2c(cnn2CC(Cl)c2ccccc2)c1NCCc1ccccc1 (stereo not given)	–	–	–	IC50 [5]: 52.2 nM; Ki (Adenosine receptor A1 [6]): 56 nM; Ki (Adenosine receptor A1 [7]): 69.7 nM; Ki (Adenosine receptor A1 [8]): 73 nM
CCOC(=O)c1cnc2c(cnn2CC(Cl)COc2ccccc2)c1N1CCCC1 (stereo not given)	15	–	33	–
CCCNc1c(C(=O)OCC)cnc2c1cnn2/C=C/c1ccccc1	0	–	40	–
CCOCCNc1c(C(=O)OCC)cnc2c1cnn2CC(Cl)COc1ccccc1 (stereo not given)	–	–	–	Ki (Adenosine receptor A1 [1]): 2690 nM
CCOC(=O)c1cnc2c(cnn2CC(Cl)COc2ccccc2)c1NCCc1ccccc1 (stereo not given)	5	–	–	Ki (Adenosine receptor A1 [1]): 456 nM
Cc1nn(C)c2c(=O)[nH]c(-c3ccc(Cl)cc3N)nc12	–	176	–	–

Further lines, with some results ahead:

inhibition [2] [%]	Ki (Adenosine receptor A1 [3]) [nM]	inhibition [4] [%]	Compound	further results
0	–	21	CCOC(=O)c1cnc2c(cnn2/C=C/c2ccccc2)c1NC1CCCCC1	–
0	–	–	CCOC(=O)c1cnc2c(cnn2CC(Cl)c2ccccc2)c1NC1CCCCC1 (stereo not given)	Ki (Adenosine receptor A1 [1]): 1490 nM
1	–	–	CCOC(=O)c1cnc2c(cnn2CC(Cl)COc2ccccc2)c1NC1CCCCC1 (stereo not given)	Ki (Adenosine receptor A1 [1]): 3710 nM
–	0.49	–	O=C(/C=C/C1=CC=CN2N=C(c3ccccc3)CC12)N1CCCC[C@H]1CCO (stereo not given in full)	–
23	–	41	CCOC(=O)c1cnc2c(cnn2CC(Cl)c2ccccc2)c1N1CCCCC1 (stereo not given)	–
12	–	36	CCOC(=O)c1cnc2c(cnn2CC(Cl)COc2ccccc2)c1NCc1ccccc1 (stereo not given)	–
2	–	58	CCOC(=O)c1cnc2c(cnn2/C=C/c2ccccc2)c1NCCc1ccccc1	–
0	–	40	CCOC(=O)c1cnc2c(cnn2CC(Cl)COc2ccccc2)c1N1CCOCC1 (stereo not given)	–
34	–	–	CCOC(=O)c1cnc2c(cnn2CC(Cl)COc2ccccc2)c1NC1CC1 (stereo not given)	Ki (Adenosine receptor A1 [1]): 1050 nM
–	7.3	–	FC(F)(F)c1nnc2c(NC3CCCC3)nc3ccccc3n12	–
0	–	60	CCCCNc1c(C(=O)OCC)cnc2c1cnn2/C=C/c1ccccc1	–
0	–	–	CCOC(=O)c1cnc2c(cnn2CC(Cl)c2ccccc2)c1NCc1ccccc1 (stereo not given)	–
–	540	–	CN1C=NC2C(NC3CCCC3)=NC=NC21 (stereo not given)	–
–	29.5	–	CCCSc1nc(SC(CC)C(N)=O)nc2c1ncn2-c1ccccc1 (stereo not given)	–
–	7.9	–	Cc1cnc2c(NC3CCCC3)nc3ccccc3n12	–
0	–	39	CCOC(=O)c1cnc2c(cnn2/C=C/c2ccccc2)c1N1CCCC1	–
–	101	–	COc1ccc(-c2nc(N)c3c(C)c(C)n(C(C)c4ccccc4)c3n2)cc1 (stereo not given)	–
0	–	40	CCOC(=O)c1cnc2c(cnn2/C=C/c2ccccc2)c1N1CCOCC1	–
